Assay outcomes: PubChem, several laboratories
p97 inhibitor: human p97 ATPase inhibition; recombinant p97 ATPase, Kinase-Glo ATP luminescence, 3 h; actives 0.42% (n = 220,000); inhibition, % at 8 µM; in the data active = inhibition above about 15%
RBBP9 inhibitor: blocks human serine hydrolase RBBP9; O75884; recombinant RBBP9, FP-Rh probe fluorescence polarization; inhibition, % at 7.94 µM; actives 0.2% (n = 220,000); AID 1515;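 active = inhibition above the campaign mean of all tested compounds plus 3 SD, cut at about 14% in these data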
Target sequence (O75884 whole entry, looked up): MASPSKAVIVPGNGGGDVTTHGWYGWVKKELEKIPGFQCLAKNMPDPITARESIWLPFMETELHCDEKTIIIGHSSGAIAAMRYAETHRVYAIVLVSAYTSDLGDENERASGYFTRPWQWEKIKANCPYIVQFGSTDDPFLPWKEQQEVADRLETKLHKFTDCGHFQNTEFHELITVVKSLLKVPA
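Measured by – fluorescence polarization · Test system – RBBP9 protein · Input – 2.5 µM RBBP9 dispensing solution, before mixing · Measure – percent inhibition from mP, scaled between DMSO and no-protein wells · Benchmarks – DMSO-treated enzyme wells and wells lacking RBBP9 · Times – preincubation 30 min plus labeling 45 min at 25 °C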
PKD1 kinase inh: inhibitors of human PKD1 kinase. Q15139. PKD1 kinase fluorescence polarization assay. inhibition, % (test concentration not listed). actives 0.056% (n = 200,000). AID 797; in the data active = inhibition above about 50%
PP1 inh: counter-screen for PP5 inhibitors: inhibitors of human PP1-alpha. actives 0.9% (n = 320,000). AID 2235. P62136. purified PP1alpha, OMFP fluorescence. inhibition, % at 6.7 µM;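 active = inhibition above the mean inhibition of all tested compounds plus 3 SD, computed separately for each screening campaign, cut at about 15% in these data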
Target sequence (P62136 whole entry, looked up): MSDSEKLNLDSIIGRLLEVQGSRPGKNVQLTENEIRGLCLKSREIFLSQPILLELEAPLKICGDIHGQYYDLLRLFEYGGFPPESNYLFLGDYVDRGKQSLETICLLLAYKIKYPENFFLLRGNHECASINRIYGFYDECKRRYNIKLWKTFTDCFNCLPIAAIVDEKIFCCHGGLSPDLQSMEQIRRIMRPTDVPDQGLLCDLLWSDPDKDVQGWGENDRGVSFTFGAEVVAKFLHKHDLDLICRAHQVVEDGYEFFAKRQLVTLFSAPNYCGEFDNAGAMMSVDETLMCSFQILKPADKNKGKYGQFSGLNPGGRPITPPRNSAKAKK
PP5 inh: inhibitors of human protein phosphatase 5 (PP5); P53041; purified PP5c, OMFP substrate fluorescence; inhibition, % at 6.7 µM; actives 0.18% (n = 320,000);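 active = inhibition above the campaign's mean inhibition across all tested compounds plus 3 SD, cut at about 9.5% in these data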
Hsp70 act: Hsp70 transcriptional activation, primary screen; activation, % at 10 µM; actives 0.04% (n = 200,000); HeLa Hsp70 promoter luciferase reporter, luminescence; scaled: vehicle 0, proteasome-inhibitor control 100%;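 active = activation above the mean across all tested compounds plus 3 SD, cutoff set per campaign, cut at about 5.5% in these data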
PKD FP artifact: FP interference, PKD inhibitor counter-screen. shares compounds with PKD1 kinase inh. PKD1 FP assay interference counter-screen, fluorescence polarization. inhibition, % at 10 µM. 85 tested, under 10 active; call rule not given here
Hits are given with their value; n = inactive; x = no result shown. In the library only some 1.5% were active in any assay of this set; here they are far more common.

SMILES	p97 inhibitor	RBBP9 inhibitor	PKD1 kinase inh	PP1 inh	PP5 inh	Hsp70 act	PKD FP artifact
CCOCCCNS(=O)(=O)c1ccc(NC(=O)Cc2c(F)cccc2Cl)cc1	n	n	n	n	n	n	x
CCOC(=O)N1CCC(N2CCN(S(=O)(=O)CC)CC2)CC1	n	n	93	n	n	n	n
CC(=O)Nc1ccc2ccccc2c1	n	n	n	n	n	n	x
CCN(CC)c1ccc(NC(=O)COc2ccccc2C)cc1S(=O)(=O)Nc1ccccc1OC	n	n	n	n	n	n	x
CCn1ncc(NC(=S)NCCc2ccc(OC)c(OC)c2)c1C(N)=O	n	n	n	n	n	n	x
Nc1nc(SCC(=O)c2c(N)n(Cc3ccccc3)c(=O)[nH]c2=O)n[nH]1	n	n	x	n	n	x	x
CCN(CC)C(=O)CSc1nc2cc3c(cc2c(=O)n1Cc1ccc(OC)cc1)OCO3	n	n	n	n	n	n	x
CS(=O)(=O)N1CCN(c2ccc(NC(=O)c3ccc(Br)o3)cc2)CC1	n	n	91	n	n	n	n
O=C(NCc1ccccc1)c1onc(CSc2ccccc2)c1C(=O)NCC1CC1	x	x	x	16	n	x	x
Cn1c(=O)[nH]c2nnc(-c3ccc(Cl)c(Cl)c3)nc2c1=O	n	n	x	n	n	x	x
COc1ccc(CN2CCNC(=O)C2CC(=O)NC2CCCCCCC2)cc1C (stereo unspecified)	x	x	x	n	n	x	x
CC(=O)Oc1cc(OC(C)=O)c2c(C)cc(=O)oc2c1	n	n	54	n	n	n	n
Cc1nn(C)c(C)c1N1C(=O)c2cccc3c(N)ccc(c23)C1=O	n	n	67	n	n	n	n
COc1ccccc1/C=C1\SC(=S)N(CCC(=O)NC2=NCCS2)C1=O	n	n	52	n	n	n	n
COC(=O)[C@H](C)NC(=O)NCc1ccccc1	n	n	x	n	n	x	x
Cc1cn(-c2cc(C(=O)Nc3ccc(C)c(NC(=O)C(=O)c4c[nH]c5ccccc45)c3)cc(C(F)(F)F)c2)cn1	x	x	x	n	n	x	x
Cc1[nH]nc2c1-c1nc3ccccc3nc1C(C)(C)C2	n	n	58	n	n	n	n
Cc1cc2nc3c(=O)n(C4CCCCC4)c(=O)[nH]c3nc2cc1N	n	n	57	x	x	n	n
Cc1ccc(NC(=O)CNc2ccc(Cl)cc2F)cc1	n	n	86	n	n	n	n
N#CCC(=O)Nc1ccc(C(=O)NCCC(c2ccccc2)c2ccccc2)cc1	x	x	x	16	n	x	x
CCCCC1=NN(C(=O)c2ccncc2)C(O)(C(F)(F)F)C1 (stereo unspecified)	n	n	x	n	n	x	x
O=C1CCCc2c1cc(C(=O)NCc1ccco1)c(=O)n2-c1ccccc1	n	n	52	n	n	n	n
Cc1c(C(=O)NCc2cccnc2)sc2nc(-c3ccc(F)cc3)cn12	n	n	54	n	n	n	n
O=C(NCCOC(=O)c1ccc(C(=O)OCCNC(=O)c2cccnc2)s1)c1cccnc1	n	n	105	n	n	n	n
CC(C)OC(=O)CSc1nnc(-c2ccccc2)n1N	n	n	n	n	n	n	x
SMILES	p97 inhibitor	RBBP9 inhibitor	PKD1 kinase inh	PP1 inh	PP5 inh	Hsp70 act	PKD FP artifact
CN(C)c1ccc(/C=C2\SC(=S)N(Nc3ncc(C(F)(F)F)cc3Cl)C2=O)cc1	n	n	69	n	n	n	n
Cc1ccc(-c2nn(C)c(=O)c3ccccc23)cc1CN1CCCCC1	n	n	x	n	n	x	x
CCOC(=O)c1cccc(NC(=O)CCS(=O)(=O)c2cccc3nsnc23)c1	n	n	69	n	n	n	n
CC1CCCC(NC(=O)C2CCN(S(=O)(=O)c3cnc[nH]3)CC2)C1C (stereo unspecified)	x	x	x	n	n	x	x
CC(OC(=O)c1ccc(NS(=O)(=O)c2cccs2)cc1)C(=O)N(C)C1CCCCC1 (stereo unspecified)	n	n	51	n	n	n	n
COc1ccc(N2CCN(C(=O)C3CCCN(S(=O)(=O)c4ccc(C)cc4)C3)CC2)cc1 (stereo unspecified)	x	x	x	n	n	x	x
CC(C)(C)c1ccccc1OCC(=O)NCCCn1ccnc1	x	x	x	n	n	x	x
O=C(c1ccc(F)cc1)N1CCN(c2ccc([N+](=O)[O-])cc2-n2cccc2)CC1	n	n	x	n	n	x	x
C/C(=N\NC1=NCCN1)c1ccc(N)c([N+](=O)[O-])c1	n	n	x	n	n	x	x
COc1ccc(S(=O)(=O)N2CCC(n3cnc4cc(C(F)(F)F)ccc43)CC2)cc1	n	n	74	n	n	n	n
CCN1CCN(Cc2ccc(NC(=O)c3cc(NC(=O)c4cc(-c5ccc(OC)cc5)n[nH]4)cc(OC)c3)cc2C(F)(F)F)CC1	x	x	x	n	n	x	x
CNc1nc(-c2ccccn2)nnc1-c1ccccc1	n	n	n	n	n	n	x
Cc1occc1C(=O)NC(C)CCc1ccccc1 (stereo unspecified)	n	n	119	n	n	n	n
O=C(Nc1ccc(Cl)cc1)OCc1cn(-c2ccc(Cl)cc2)nn1	n	n	108	n	n	n	n
CN1CCN(c2ccccc2NC(=O)c2ccc(-c3cccc([N+](=O)[O-])c3)o2)CC1	n	n	52	n	n	n	n
CN1C(C(=O)Nc2ccccn2)=C(O)c2ccccc2S1(=O)=O	n	n	n	n	n	n	x
Cc1ccc(C(=O)Cn2c(NCCO)nc3ccccc32)cc1	n	n	53	n	n	n	n
CCC(C)NC(=O)CSc1ccc(S(=O)(=O)N2CCN(Cc3ccccc3)CC2)cn1 (stereo unspecified)	x	x	x	n	n	x	x
Cc1ccc(CN2C(=O)c3ccccc3NC2c2cc(Br)ccc2O)cc1 (stereo unspecified)	x	x	x	n	n	x	x
CCN(CC)c1ccc(NC(=O)COc2ccccc2C#N)cc1S(=O)(=O)Nc1ccc(OC)cc1	n	n	58	n	n	n	n
CC1CCN(C(=O)C2CCN(S(=O)(=O)c3cccc4nonc34)CC2)CC1	n	n	n	n	n	n	x
CC(C)CCN1CN(S(=O)(=O)c2cccs2)c2nc3ccccc3nc21	n	n	95	n	n	n	n
Cn1c(=O)oc2cc(S(=O)(=O)N3CCN(Cc4ccc5c(c4)OCO5)CC3)ccc21	n	n	80	n	n	n	n
O=C1Cc2cc(CCN3CCN(c4nsc5ccccc45)CC3)c(Cl)cc2N1	n	n	x	x	x	n	x
Cc1cc(Nc2cccc(F)c2)nc(NCc2ccccc2)n1	n	n	56	n	n	n	n
COc1ccc(-c2cnnc(N/N=C/c3ccc(O)c(O)c3)n2)cc1	n	n	52	n	n	n	n
O=C(O)C1CCN(c2ncccn2)CC1	n	n	90	n	n	n	n
Cc1cc(NCCCN)nc(-c2ccccc2O)n1	n	n	114	n	n	n	n
CCCCn1nc(C(=O)Nc2cc(C(F)(F)F)ccc2N2CCOCC2)ccc1=O	x	x	x	n	n	x	x
